# An excerpt weighted towards active compounds, which were near 1.8% of everything screened.
# eIF4E 4G PPI: blocks eIF4E binding to eIF4G; P63073+Q04637; TR-FRET eIF4E-eIF4GI(517-606) binding, 2 h; inhibition, % at 21.7 µM; 220,000 tested, 0.37% active;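 active means inhibition above about 30%, limit read from the data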;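 further: 0% = full FRET control wells and 100% = background wells lacking eIF4GI fragment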
# PABP FP inh: blocks human PABP binding to poly(A) RNA. P11940. fluorescence polarization. calls only at 35 µM. 290,000 tested, 1% active. AID 2014;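 further: calls also rest on retests at 20 µM and on dose response follow-up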
# SUMO HTRF inh: SUMOylation inhibition; P63279; inhibition, % at 35 µM; HTRF SUMOylation assay, SAE1/SAE2 + UBC9, in vitro; 290,000 tested, 0.36% active; AID 2006; in the data active means inhibition above about 50%, passing the limit was not always enough; inconclusive means no clear call, values can overlap the other calls
# eIF4H FP inh: inhibitors of RNA binding by human eIF4H | inhibition, % at 35 µM | 290,000 tested, 0.94% active | eIF4H fluorescence polarization binding assay | Q15056;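 further: calls also rest on retests at 20 µM and on dose response follow-up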
# core dimer inh: blocks dimerization of HCV core protein; TR-FRET GST/Flag-core106 dimerization, 1536-well; AID 1899; 300,000 tested, 0.33% active; inhibition, % at 5 µM;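 active means inhibition above the mean of all tested compounds plus 3 SD, set per screening campaign, cut at about 45% in these data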
#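 Assay system: Tagged HCV core106 pair (GST and Flag) | Buffer or medium: KF-containing HEPES buffer, pH 7.45, DTT, CHAPS, BSA | Also added: Eu donor and XL665 acceptor anti-tag antibodies | Dosing: One concentration, 5 µM, in 0.5% DMSO | Timing: 4 h at 22.5 °C | Technique: TR-FRET 671 and 617 nm emission | Repeats: Singlicate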
# PABP1 MLLE inh: blocks PAM2 peptide binding to the PABP1 MLLE domain; GST-MLLE / FITC-PAM2 fluorescence polarization; 360,000 tested, 0.36% active; P11940; inhibition, % at 20 µM; in the data active means inhibition above about 35%, passing the limit was not always enough;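 further: plate controls were DMSO wells with GST-MLLE for no effect and wells lacking GST-MLLE protein for full effect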
# Active calls of the source: *; i = inactive; ? = inconclusive; . = not tested or not shown; + = active, no number; ! = a repeat was not active; [ ] = another dose, or the depositor's remark. Unless noted, how the calls were made is not given here.
SMILES,eIF4E 4G PPI,PABP FP inh,SUMO HTRF inh,eIF4H FP inh,core dimer inh,PABP1 MLLE inh
CCC(=NCc1cccnc1)c1c(O)n(-c2ccc(C)cc2)c(=O)[nH]c1=O,-2,i,14,-2,-2,6
CNC(=O)CSP(=S)(OC)OC,.,.,.,.,.,40*
Cc1cccc(C)c1-n1nnnc1C(c1ccccc1OC(F)(F)F)N1CCC(n2c(=O)[nH]c3ccccc32)CC1 (configuration not stated),.,.,.,.,.,17
O=c1[nH]c(=O)n(-c2ccc(F)cc2)c(O)c1C=Nc1ccccc1N1CCCC1,-41,+,?,64*,15,-58
CCN(CC)C(=O)c1ccc2c(c1)C1C(Cl)C(Sc3ccccc3[N+](=O)[O-])CC1C(C(=O)O)N2 (configuration not stated),7,+,49,90*,20,39
COc1ccc2[nH]c(C)c(CCNCc3cc(OC)c4c(c3)OCO4)c2c1,.,.,.,.,.,-1
Cc1cc(/C=C2\C(=O)NC(=O)N(c3ccccc3)C2=O)c(C)n1-c1ccc(C(=O)O)c(Cl)c1,.,+,9,100,.,10
Clc1cccc(N2Cc3cc(-c4ccccc4)ccc3-n3nncc3C2)c1,.,.,.,.,.,-71
CC(C)(C)NC(=S)N1Cc2ccccc2-n2nncc2C1,.,.,.,.,.,-52
Cc1ccccc1N1C(=O)/C(=C/c2ccco2)C(=O)NC1=S,.,+,97*,75*,70*,.
COc1ccc(OC)c(N2C(=O)NC(=O)/C(=C\c3ccc([N+](=O)[O-])s3)C2=O)c1,9,i,39,69,5,18
O=S1(=O)CCN(CCc2c[nH]c3ccccc23)CC1,-5,+,-11,+,-1,8
CCCC(=O)c1cc(CP(=O)(OCC)OCC)oc1C,-3,i,15,13,-6,16
CCOC(=O)CNC(=O)N1Cc2ccccc2-n2nncc2C1,.,.,.,.,.,-1
Cn1cc(C=C2C(=O)NC(=O)NC2=O)c2ccccc21,.,?,14,?,0,i
CCc1nn2c(=O)c(F)c(N3CCNCC3)nc2s1,.,.,.,.,.,-10
C=Cn1ccnc1P(=S)(c1ccccc1)c1nccn1C=C,3,i,3,+,-5,0
CCCCN1C(=O)/C(=C\c2ccco2)C(=O)N(CCc2ccccc2)C1=O,15,+,22,?,25,-36
c1ccc(P(c2ccccc2)c2ccccn2)cc1,-2,i,16,-3,2,39*
Cc1ccc(N2C(=O)NC(=O)/C(=C/c3cnn(-c4ccc(C)cc4)c3)C2=O)cc1,-2,i,13,?,0,-6
O=C(CSC1c2ccccc2-c2ccccc21)N/N=C/c1ccccc1O,1,i,-4,6,0,40*
Cn1c[n+](C)cc1C(O)c1ccccc1 (configuration not stated),11,+,-14,7,-8,-140
N#CC1c2ccccc2-n2nncc2CN1Cc1cc(Cl)cc(Cl)c1 (configuration not stated),.,.,.,.,.,19
O=c1[nH]c(=O)n(C2CCCCC2)c(O)c1/C=N/N1CCCCC1c1cccnc1 (configuration not stated),1,i,19,-1,2,-8
COc1ccc(CN2C(=O)NC(=O)/C(=C/c3ccoc3)C2=O)cc1,13,?,35,?,8,-104
SMILES,eIF4E 4G PPI,PABP FP inh,SUMO HTRF inh,eIF4H FP inh,core dimer inh,PABP1 MLLE inh
C[C@H](CO)N1C[C@H](C)[C@H](CN(C)C(=O)Oc2ccccc2)OCc2cnnn2CCCC1=O,.,.,.,.,.,-5
Cc1ccc(N2C(=O)NC(=O)/C(=C\c3cnc(-c4ccccc4)nc3)C2=O)cc1,3,i,5,58*,2,-2
C[n+]1c(-c2ccccc2)c2cc(N)ccc2c2ccc(N)cc21,.,?,101*,?,-71,113
O=C1c2ccccc2C(=O)N1Cc1nc2ccccc2c(=O)n1-c1ccccn1,31*,i,-8,2,-8,-8
O=C1c2cccc(N3CCNCC3)c2C2CCCCN12 (configuration not stated),.,.,.,.,.,-13
CN1C(=O)NC(=O)/C(=C\c2ccc([N+](=O)[O-])o2)C1=O,13,i,27,95,-5,12
CCOC(=O)COc1ccc(/C=C2\C(=O)NC(=S)N(c3ccc(OC)cc3)C2=O)cc1OC,.,i,24,-6,4,39*
O=C1NC(=S)NC(=O)C1=Cc1cccc2cc3ccccc3cc12,-2,i,8,98,.,40*
COc1c(O)cc2c(c1OC)-c1ccc(SC)c(=O)cc1C(NC(C)=O)CC2 (configuration not stated),.,.,.,.,.,-11
CCOC(=O)CC(SP1(=S)OCC2(CC=CCC2)CO1)C(=O)OCC (configuration not stated),.,.,.,.,.,14
Cc1cccc(N2CCc3c2nc2ccccc2c3N)c1,94*![fluorescence artefact?],i,7,8,19,-13
C[C@]1(O)CCC2C3CC[C@H]4C[C@@H](OC(=O)[C@@H](N)CCCCN)CC[C@]4(C)C3CC[C@@]21C (some centres not stated),.,.,.,.,.,1
CCC(C)c1cnc(CC(C)C)c(=O)n1O (configuration not stated),.,.,.,.,.,13
CC(C)(C)C(=O)c1cn(CC(=O)NCc2ccco2)c2ccccc12,3,+,6,-10,-3,-143
COc1ccc(/C=C2/C(=O)NC(=O)N(c3ccc(C)c(C)c3)C2=O)cc1CN1C(=O)c2ccccc2C1=O,4,+,1,50*,2,27
CCOc1cc(-c2nc3c(C)cccn3c2NCC2CCCO2)ccc1O (configuration not stated),5,i,52*,-8,-7,4
CN1C(CC(O)c2ccccc2)CCCC1CC(O)c1ccccc1 (configuration not stated),.,.,.,.,-4,-7
CN1C(=O)C(=Cc2sc(=O)n(-c3ccccc3)c2N2CCCCC2)C(=O)N(C)C1=O,-6,?,13,?,.,-153
CN1C(=O)C(=Cc2ccc(-c3cccc(Cl)c3)o2)C(=O)N(C)C1=O,0,i,20,62,2,.
O=C1NC(=S)SC1=Cc1ccc(N(CCCl)CCCl)cc1,.,.,.,.,.,-160
C[C@H](CO)N1C[C@H](C)[C@@H](CN(C)C(=O)Oc2ccc3ccccc3c2)OCc2cn(nn2)CCCC1=O,.,.,.,.,.,-2
Cn1cnc([N+](=O)[O-])c1Sc1ccc([N+](=O)[O-])cc1,1,i,-5,19,-2,47*
